Bioassay records deposited in PubChem by Johns Hopkins Ion Channel Center.
Compounds with a hit are over-represented: about 3.5% of the library has one in this group of screens.
RGS4 pot: potentiators or activators of RGS4 | HEK293 M3R/inducible RGS4, carbachol calcium flux Fluo4; hits give low values | B-score at 10 µM | 0.92% of 310,000 active | AID 463111;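 active = B-score of the integrated calcium signal more than 4 SD below the library mean, with starting fluorescence not abnormally high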;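 also: negative B-score means reduced calcium response which marks RGS4 activation or potentiation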
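test system = M3R-expressing HEK293 line, RGS4 induced by doxycycline | probe or stimulus = carbachol at ECmax as muscarinic agonist stimulus | timing = dye loading 30 min 37 °C, buffer rest 30 min RT | signal = calcium dye Fluo4 fluorescence | evaluation = B score from integrated fluorescence ratio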
MrgX1 ag: activates human MrgX1 receptor signaling. 0.44% of 310,000 active. Q96LB2. MrgX1-HEK293 cells, Fluo-4 calcium fluorescence, agonist mode; hits give high values. AID 588627. B-score at 10 µM;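 active = calcium response B-score plate-corrected fluorescence ratio at least 3 library SD, with starting fluorescence B-score inside 5 SD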
Target sequence (Q96LB2 whole entry, looked up): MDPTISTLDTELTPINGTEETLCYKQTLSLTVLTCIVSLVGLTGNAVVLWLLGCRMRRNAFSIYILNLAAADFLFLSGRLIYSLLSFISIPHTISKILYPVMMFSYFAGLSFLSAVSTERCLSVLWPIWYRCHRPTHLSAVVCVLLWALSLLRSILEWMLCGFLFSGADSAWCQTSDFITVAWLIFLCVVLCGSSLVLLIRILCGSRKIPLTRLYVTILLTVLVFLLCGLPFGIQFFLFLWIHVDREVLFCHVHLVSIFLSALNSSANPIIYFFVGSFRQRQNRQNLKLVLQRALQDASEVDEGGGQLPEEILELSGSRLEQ
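Material: MrgX1-expressing HEK293 cells / Dosing: compound as first of three additions / Incubation: overnight seeding, then 1 h dark dye loading / Signal: Fluo-4 NW calcium fluorescence / Evaluation: B-scored fluorescence response ratio / Benchmarks: positive and negative control wells on each plate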
MrgX1 PAM: human MrgX1 positive allosteric modulation, primary screen; Q96LB2; B-score at 10 µM; 0.63% of 310,000 active; AID 588675; MrgX1-HEK293, Fluo-4 calcium flux, FDSS; hits give high values;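 active = plate-corrected calcium response at least 3 library SD above typical, normal starting fluorescence, not activating the receptor alone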;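 also: compound read alongside a low EC10 to EC30 dose of BAM8-22 agonist; peak minus trough fluorescence over baseline measured at the second addition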
RGS4 block: inhibitors of human RGS4; 0.45% of 310,000 active; P49798; HEK293 M3R/RGS4 inducible, Fluo-4 calcium flux; hits give high values; triggered by carbachol at its EC20; B-score at 10 µM;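 active = B-score, a plate-corrected calcium signal, over three deviations above library mean, with baseline fluorescence within five deviations of library mean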;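 also: RGS4 expression induced by doxycycline in cells with stable M3 receptor; B-score is computed from the integrated fluorescence ratio over baseline after carbachol; higher B-score means a larger calcium signal and so more RGS4 inhibition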
Target sequence (P49798 whole entry, looked up): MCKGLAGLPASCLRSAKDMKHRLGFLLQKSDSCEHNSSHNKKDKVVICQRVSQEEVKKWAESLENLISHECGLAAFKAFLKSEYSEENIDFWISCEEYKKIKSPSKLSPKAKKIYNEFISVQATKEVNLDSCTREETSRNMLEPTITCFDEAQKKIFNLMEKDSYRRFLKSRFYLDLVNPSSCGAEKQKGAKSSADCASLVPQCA
MrgX1 antag: human MrgX1 receptor antagonism, primary screen. MRGX1-HEK293 calcium flux, Fluo-4, BAM8-22 antagonism; hits give low values. Q96LB2. B-score at 10 µM. AID 588676. 1.3% of 310,000 active;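 active = calcium-response B-score plate-corrected more than 3 library SD below zero, starting fluorescence within 5 deviations, no agonist response on first addition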;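 also: peak minus trough fluorescence over baseline after final BAM8-22 challenge near maximal dose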
MrgX1 PAM conf: reconfirmed allosteric activator of human MrgX1 receptor; shares compounds with MrgX1 PAM; MrgX1-HEK293, Fluo-4 calcium fluorescence, FDSS; activation (ratio percentage), % at 10 µM; 13% of 1,200 active; AID 602413;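 active = ratio at least 3 SD above the weak peptide control, stable starting fluorescence, no direct agonism earlier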;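 also: compound followed by low BAM8-22 agonist challenge near EC20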
HEK293 Ca flux: activity in parental HEK293 cells lacking MrgX1 | shares compounds with MrgX1 antag | Fluo-4 calcium fluorescence, FDSS | fluorescence ratio F(max-min)/F0 at 10 µM | 2% of 4,000 active | AID 624111;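 active = duplicate-averaged calcium fluorescence ratio at least three times the standard deviation of buffer wells, a nonspecific response in parental cells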
HEK293 Ca counter: MrgX1 allosteric activator counter-screen hit in parental HEK293 cells; 0.4% of 4,000 active; AID 624114; shares compounds with MrgX1 antag; parental HEK293 calcium flux, Fluo-4 fluorescence ratio; hits give high values; fluorescence ratio F(max-min)/F0 at 10 µM;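 active = calcium fluorescence ratio, averaged over duplicates, at least 3 SD of the buffer-well ratio, meaning a nonspecific response in receptor-free cells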;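 also: untransfected parental HEK293 lacking MrgX1 used as counterscreen for MrgX1 allosteric activators; fluorescence change taken during the second addition on a kinetic imager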
HEK293 Ca cntr2: activity in parental HEK293 cells lacking MrgX1 receptor. fluorescence ratio F(max-min)/F0 at 10 µM. Fluo-4 calcium fluorescence (FDSS); hits give high values. shares compounds with MrgX1 antag. AID 624115. 8.7% of 4,000 active;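 active = calcium fluorescence ratio at least three times the spread of buffer wells, meaning a non-specific response in parental cells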
* hit, by the source's call.

Results for C=CCNC(=O)NC(=O)COC(=O)/C=C/c1cccc([N+](=O)[O-])c1 ?
RGS4 pot: inactive; MrgX1 ag: inactive; MrgX1 PAM: inactive; RGS4 block: inactive; MrgX1 antag: inactive

What do the screens show for `O=C(Cn1cncn1)c1ccccc1Br`?
RGS4 pot: inactive; MrgX1 ag: inactive; MrgX1 PAM: inactive; RGS4 block: inactive; MrgX1 antag: inactive

What do the screens show for `Cc1ccc(N=C(NO)c2nonc2N)c(C)c1`?
RGS4 pot: inactive; MrgX1 ag: inactive; MrgX1 PAM: inactive; RGS4 block: inactive; MrgX1 antag: inactive

How did CCCOC(=O)c1c(NC(=O)/C=C/c2cnn(C)c2C)sc(C(=O)OC)c1C do in these assays?
RGS4 pot: inactive; MrgX1 ag: inactive; MrgX1 PAM: inactive; RGS4 block: inactive; MrgX1 antag: inactive

What do the screens show for `Cc1sc(NC(=O)c2ccccc2F)c(CN2CCCCC2)c1C`?
RGS4 pot: inactive; MrgX1 ag: inactive; MrgX1 PAM: 9.4*; RGS4 block: inactive; MrgX1 antag: inactive; MrgX1 PAM conf: inactive; HEK293 Ca flux: inactive; HEK293 Ca counter: inactive; HEK293 Ca cntr2: inactive

Results for CCC/C=C1/CCCOC(C(=O)NCc2ccc(S(C)(=O)=O)cc2)(C(F)(F)F)C1 (stereo not drawn) ?
RGS4 pot: inactive; MrgX1 ag: inactive; MrgX1 PAM: inactive; RGS4 block: inactive; MrgX1 antag: inactive

What do the screens show for `COc1ccc(Cl)cc1NC(=O)CN(C)C(C)C(=O)NC(=O)NC1CCCCC1` (stereo not drawn)?
RGS4 pot: inactive; MrgX1 ag: inactive; MrgX1 PAM: inactive; RGS4 block: inactive; MrgX1 antag: inactive

How did COc1ccc(-c2csc(NC(=O)C3CSC4(C)CCC(=O)N34)n2)cc1OC (stereo not drawn) do in these assays?
RGS4 pot: inactive; MrgX1 ag: inactive; MrgX1 PAM: 11*; RGS4 block: inactive; MrgX1 antag: inactive; MrgX1 PAM conf: 9.1%*; HEK293 Ca flux: inactive; HEK293 Ca counter: inactive; HEK293 Ca cntr2: inactive

Results for CS(=O)(=O)N1N=C(c2cccs2)CC1c1ccc(F)cc1 (stereo not drawn) ?
RGS4 pot: inactive; MrgX1 ag: inactive; MrgX1 PAM: 21*; RGS4 block: inactive; MrgX1 antag: inactive; MrgX1 PAM conf: inactive; HEK293 Ca flux: inactive; HEK293 Ca counter: inactive; HEK293 Ca cntr2: inactive

How did Nc1nc(Nc2ccccc2)nc(C(F)(F)F)n1 do in these assays?
RGS4 pot: inactive; MrgX1 ag: inactive; MrgX1 PAM: inactive; RGS4 block: inactive; MrgX1 antag: inactive

How did CC1CCCC(C)N1C(=O)c1cc(-c2ccc(Cl)c(Cl)c2)on1 (stereo not drawn) do in these assays?
RGS4 pot: inactive; MrgX1 ag: inactive; MrgX1 PAM: 7.8*; RGS4 block: inactive; MrgX1 antag: inactive; MrgX1 PAM conf: inactive; HEK293 Ca flux: inactive; HEK293 Ca counter: inactive; HEK293 Ca cntr2: inactive

Results for CS(=O)(=O)n1nc(-c2ccc(Cl)cc2)nc1N ?
RGS4 pot: inactive; MrgX1 ag: inactive; MrgX1 PAM: inactive; RGS4 block: inactive; MrgX1 antag: inactive

Results for COc1ccccc1CN(C)CC(=O)Nc1ccccc1-c1ccccc1 ?
RGS4 pot: inactive; MrgX1 ag: inactive; MrgX1 PAM: 10*; RGS4 block: inactive; MrgX1 antag: inactive; MrgX1 PAM conf: inactive; HEK293 Ca flux: inactive; HEK293 Ca counter: inactive; HEK293 Ca cntr2: inactive

Results for Cc1cc(O)cc(C)c1Cl ?
RGS4 pot: inactive; MrgX1 ag: inactive; MrgX1 PAM: 17*; RGS4 block: inactive; MrgX1 antag: inactive; MrgX1 PAM conf: inactive; HEK293 Ca flux: inactive; HEK293 Ca counter: inactive; HEK293 Ca cntr2: inactive

What do the screens show for `O=C(COc1ccc2c(c1)OCO2)NC12CC3CC(CC(C3)C1)C2`?
RGS4 pot: inactive; MrgX1 ag: inactive; MrgX1 PAM: 11*; RGS4 block: inactive; MrgX1 antag: inactive; MrgX1 PAM conf: inactive; HEK293 Ca flux: inactive; HEK293 Ca counter: inactive; HEK293 Ca cntr2: inactive

What do the screens show for `CCOc1ccc(CCNC(=O)c2cc(=O)[nH]c3ccc(S(=O)(=O)N(CC)CC)cc23)cc1OCC`?
RGS4 pot: inactive; MrgX1 ag: inactive; MrgX1 PAM: inactive; RGS4 block: inactive; MrgX1 antag: inactive

Results for COc1ccc(-c2cn(-c3ccccc3)nc2CO)cc1 ?
RGS4 pot: inactive; MrgX1 ag: inactive; MrgX1 PAM: 8.6*; RGS4 block: inactive; MrgX1 antag: inactive; MrgX1 PAM conf: inactive; HEK293 Ca flux: inactive; HEK293 Ca counter: inactive; HEK293 Ca cntr2: inactive

How did COC(=O)C1=C(C)NC(=O)NC1c1ccc(OC(=O)c2ccco2)cc1 (stereo not drawn) do in these assays?
RGS4 pot: inactive; MrgX1 ag: inactive; MrgX1 PAM: inactive; RGS4 block: inactive; MrgX1 antag: inactive

Results for COc1ccc(CN(CC2CCCO2)C(=O)c2cc3sccc3n2C)c(OC)c1 (stereo not drawn) ?
RGS4 pot: inactive; MrgX1 ag: inactive; MrgX1 PAM: 6.5*; RGS4 block: inactive; MrgX1 antag: inactive; MrgX1 PAM conf: inactive; HEK293 Ca flux: inactive; HEK293 Ca counter: inactive; HEK293 Ca cntr2: inactive

What do the screens show for `Cc1cc(C)nc(NS(=O)(=O)c2ccc(N=Cc3c(C)[nH]n(-c4ccccc4)c3=O)cc2)n1`?
RGS4 pot: inactive; MrgX1 ag: inactive; MrgX1 PAM: inactive; RGS4 block: inactive; MrgX1 antag: inactive

How did CCC(c1nnnn1Cc1cccs1)N1CCN(C(=O)c2ccco2)CC1 (stereo not drawn) do in these assays?
RGS4 pot: inactive; MrgX1 ag: inactive; MrgX1 PAM: 7.1*; RGS4 block: inactive; MrgX1 antag: inactive; MrgX1 PAM conf: inactive; HEK293 Ca flux: inactive; HEK293 Ca counter: inactive; HEK293 Ca cntr2: inactive

What do the screens show for `CCOC(=O)Cc1csc(NC(=O)c2cc3ccccc3o2)n1`?
RGS4 pot: inactive; MrgX1 ag: inactive; MrgX1 PAM: 6.8*; RGS4 block: inactive; MrgX1 antag: inactive; MrgX1 PAM conf: inactive; HEK293 Ca flux: inactive; HEK293 Ca counter: inactive; HEK293 Ca cntr2: inactive
